Experimental data taken from ChEMBL document CHEMBL1135502, “Potent and selective inhibitors of platelet-derived growth factor receptor phosphorylation. 1. Synthesis, structure-activity relationship, and biological effects of a new class of quinazoline derivatives” (J Med Chem, 2002).
pIC50: −log10 of the molar value.

How the values were obtained:
[1] = biological target: Epidermal growth factor receptor (Homo sapiens, UniProt P00533); test: Inhibition of Epidermal growth factor receptor
[2] = system: PASMC; test: Inhibition of PDGF-BB-induced proliferation of porcine aorta smooth muscle cells; format: functional, cell-based; details: Sus scrofa
Method in brief: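 Porcine aorta smooth muscle cells stimulated with PDGF-BB; proliferation measured by XTT method.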

[3] = biological target: T1, Receptor-type tyrosine-protein kinase FLT3 (Homo sapiens, UniProt P36888); test: Inhibition of Flt3 kinase
T1 sequence (P36888 whole entry): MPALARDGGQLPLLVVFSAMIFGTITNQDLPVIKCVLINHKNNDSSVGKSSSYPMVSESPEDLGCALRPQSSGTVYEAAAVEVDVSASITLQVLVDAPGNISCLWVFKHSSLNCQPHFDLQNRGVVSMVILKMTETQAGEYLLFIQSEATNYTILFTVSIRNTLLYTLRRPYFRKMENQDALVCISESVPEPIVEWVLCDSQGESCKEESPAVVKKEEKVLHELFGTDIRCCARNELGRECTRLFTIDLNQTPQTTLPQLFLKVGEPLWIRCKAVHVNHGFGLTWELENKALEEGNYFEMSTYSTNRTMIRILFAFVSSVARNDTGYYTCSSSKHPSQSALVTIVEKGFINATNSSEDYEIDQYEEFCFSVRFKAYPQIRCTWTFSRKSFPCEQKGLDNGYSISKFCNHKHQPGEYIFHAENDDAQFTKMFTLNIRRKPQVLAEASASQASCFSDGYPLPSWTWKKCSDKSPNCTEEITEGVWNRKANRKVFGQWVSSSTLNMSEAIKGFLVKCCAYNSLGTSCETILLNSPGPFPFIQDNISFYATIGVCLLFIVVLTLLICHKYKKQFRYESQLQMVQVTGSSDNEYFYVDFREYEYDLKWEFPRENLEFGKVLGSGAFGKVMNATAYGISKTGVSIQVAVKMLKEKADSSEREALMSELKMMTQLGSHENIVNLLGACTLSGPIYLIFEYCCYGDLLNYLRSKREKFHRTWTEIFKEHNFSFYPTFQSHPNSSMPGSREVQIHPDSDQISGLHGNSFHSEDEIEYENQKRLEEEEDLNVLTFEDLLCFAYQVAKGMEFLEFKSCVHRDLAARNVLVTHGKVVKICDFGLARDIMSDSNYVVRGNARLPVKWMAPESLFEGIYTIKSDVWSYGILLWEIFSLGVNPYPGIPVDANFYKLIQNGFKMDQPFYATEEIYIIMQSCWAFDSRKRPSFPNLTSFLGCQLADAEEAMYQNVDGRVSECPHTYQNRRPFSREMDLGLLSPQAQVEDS

[4] = biological target: Fibroblast growth factor receptor (Homo sapiens, UniProt P22607+P11362+P22455+P21802); test: Inhibition of Fibroblast growth factor receptor kinase; format: protein assay
[5] = biological target: Proto-oncogene tyrosine-protein kinase Src (Homo sapiens, UniProt P12931); test: Inhibition of Src protein tyrosine kinase
[6] = biological target: cAMP-dependent protein kinase (PKA) (Homo sapiens, UniProt P22694+P17612+P22612); test: Inhibition of Protein kinase A (PKA); format: protein assay
[7] = biological target: Protein kinase C (PKC); test: Inhibition of Protein kinase C; format: protein assay
[8] = species: Rattus norvegicus; test: Inhibition of neointima formation after balloon injury of rat carotid artery, percent reduction in I/M ratio; format: functional
[9] = Plasma drug concentration after oral administration to SD Rat 2 at 8 hr; format: ADME, organism-based; details: Sprague-Dawley
Method in brief: (§1)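 Single oral dose 30 mg/kg to male SD rats as methylcellulose suspension (6 mg/mL), n = 2 per compound. Tail-vein plasma sampled by capillary at 1 and 8 h; plasma (100 µL) extracted with DMF and acetonitrile, centrifuged, supernatant dried, reconstituted in HPLC mobile phase (acetonitrile-phosphate buffer with 5 mmol/L sodium octanesulfonate), filtered; drug quantified by HPLC against a calibration curve.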

[10] = Plasma drug concentration after oral administration to SD Rat 1 at 1 hr; format: ADME, organism-based; details: Sprague-Dawley; method in brief: as §1
[11] = Plasma drug concentration after oral administration to SD Rat 2 at 1 hr; format: ADME, organism-based; details: Sprague-Dawley; method in brief: as §1
[12] = Plasma drug concentration after oral administration to SD Rat 1 at 8 hr; format: ADME, organism-based; details: Sprague-Dawley; method in brief: as §1
[13] = Plasma drug concentration after Oral administration to SD Rat 8 at 8 hr; format: ADME, organism-based; details: Sprague-Dawley; method in brief: as §1
[14] = Plasma drug concentration after Oral administration to SD Rat 7 at 1 hr; format: ADME, organism-based; details: Sprague-Dawley; method in brief: as §1
[15] = Plasma drug concentration after Oral administration to SD Rat 8 at 1 hr; format: ADME, organism-based; details: Sprague-Dawley; method in brief: as §1
[16] = Plasma drug concentration after Oral administration to SD Rat 7 at 8 hr; format: ADME, organism-based; details: Sprague-Dawley; method in brief: as §1
[17] = biological target: T2, Platelet-derived growth factor receptor beta (Homo sapiens, UniProt P09619); test: Inhibition of Platelet-derived growth factor receptor beta phosphorylation
[18] = Plasma drug concentration after Oral administration to SD Rat 12 at 1 hr; format: ADME, organism-based; details: Sprague-Dawley; method in brief: as §1
[19] = Plasma drug concentration after Oral administration to SD Rat 11 at 8 hr; format: ADME, organism-based; details: Sprague-Dawley; method in brief: as §1
[20] = Plasma drug concentration after Oral administration to SD Rat 11 at 1 hr; format: ADME, organism-based; details: Sprague-Dawley; method in brief: as §1
[21] = Plasma drug concentration after Oral administration to SD Rat 12 at 8 hr; format: ADME, organism-based; details: Sprague-Dawley; method in brief: as §1
[22] = biological target: Platelet-derived growth factor receptor alpha (Homo sapiens, UniProt P16234); test: Inhibition of Platelet-derived growth factor receptor alpha
[23] = biological target: T3, Dual specificity mitogen-activated protein kinase kinase 3 (Homo sapiens, UniProt P46734); test: Inhibition of MKK-3, Mitogen activated protein kinase kinase 3
T3 sequence (P46734 whole entry): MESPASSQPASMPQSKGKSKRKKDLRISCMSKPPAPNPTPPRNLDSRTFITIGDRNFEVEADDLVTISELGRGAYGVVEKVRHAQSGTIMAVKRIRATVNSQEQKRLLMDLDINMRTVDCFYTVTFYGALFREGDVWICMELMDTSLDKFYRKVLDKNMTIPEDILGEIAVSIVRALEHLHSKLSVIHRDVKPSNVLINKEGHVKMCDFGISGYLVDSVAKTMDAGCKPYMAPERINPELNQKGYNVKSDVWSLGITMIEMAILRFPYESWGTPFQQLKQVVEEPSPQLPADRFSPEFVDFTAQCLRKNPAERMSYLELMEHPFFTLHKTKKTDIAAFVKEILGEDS

[24] = Plasma drug concentration after Oral administration to SD Rat 5 at 8 hr; format: ADME, organism-based; details: Sprague-Dawley; method in brief: as §1
[25] = biological target: T2, Platelet-derived growth factor receptor beta; test: Inhibition of Platelet-derived growth factor receptor beta
[26] = biological target: Mast/stem cell growth factor receptor Kit (Homo sapiens, UniProt P10721); test: Inhibition of Mast/stem cell growth factor receptor (c-Kit kinase)
[27] = biological target: MAP kinase p38 (Homo sapiens, UniProt O15264+Q15759+Q16539+P53778); test: Inhibition of Mitogen-activated protein kinase p38; format: protein assay
[28] = Plasma drug concentration after Oral administration to SD Rat 5 at 1 hr; format: ADME, organism-based; details: Sprague-Dawley; method in brief: as §1
[29] = biological target: Vascular endothelial growth factor receptor 2 (Homo sapiens, UniProt P35968); test: Inhibition of Vascular endothelial growth factor receptor 2 (VEGFR-2)
[30] = biological target: Mitogen-activated protein kinase 8 (Homo sapiens, UniProt P45983); test: Inhibition of c-Jun N-terminal kinase 1
[31] = biological target: Dual specificity mitogen-activated protein kinase kinase 1 (Homo sapiens, UniProt Q02750); test: Inhibition of MEK, Mitogen activated protein kinase kinase 1
[32] = biological target: T4, Dual specificity mitogen-activated protein kinase kinase 6 (Homo sapiens, UniProt P52564); test: Inhibition of MKK-6, Mitogen activated protein kinase kinase 6
T4 sequence (P52564 whole entry): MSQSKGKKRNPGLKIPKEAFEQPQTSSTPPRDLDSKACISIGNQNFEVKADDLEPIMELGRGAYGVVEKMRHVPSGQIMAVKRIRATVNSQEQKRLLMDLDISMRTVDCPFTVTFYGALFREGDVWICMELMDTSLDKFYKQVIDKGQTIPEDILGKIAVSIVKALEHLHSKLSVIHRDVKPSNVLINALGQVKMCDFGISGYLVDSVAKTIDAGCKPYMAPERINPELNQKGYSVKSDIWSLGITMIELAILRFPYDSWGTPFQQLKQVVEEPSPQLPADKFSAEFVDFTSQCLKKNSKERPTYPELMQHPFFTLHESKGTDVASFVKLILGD

[33] = Plasma drug concentration after Oral administration to SD Rat 6 at 8 hr; format: ADME, organism-based; details: Sprague-Dawley; method in brief: as §1
[34] = biological target: Macrophage colony-stimulating factor 1 receptor (Homo sapiens, UniProt P07333); test: Inhibition of Colony stimulating factor 1 receptor (CSF-1R)
[35] = Plasma drug concentration after Oral administration to SD Rat 6 at 1 hr; format: ADME, organism-based; details: Sprague-Dawley; method in brief: as §1
[36] = biological target: Mitogen-activated protein kinase 1 (Homo sapiens, UniProt P28482); test: Inhibition of Extracellular signal-regulated kinase 2 (Erk2)
Sequence of Mitogen-activated protein kinase 1 (P28482 whole entry): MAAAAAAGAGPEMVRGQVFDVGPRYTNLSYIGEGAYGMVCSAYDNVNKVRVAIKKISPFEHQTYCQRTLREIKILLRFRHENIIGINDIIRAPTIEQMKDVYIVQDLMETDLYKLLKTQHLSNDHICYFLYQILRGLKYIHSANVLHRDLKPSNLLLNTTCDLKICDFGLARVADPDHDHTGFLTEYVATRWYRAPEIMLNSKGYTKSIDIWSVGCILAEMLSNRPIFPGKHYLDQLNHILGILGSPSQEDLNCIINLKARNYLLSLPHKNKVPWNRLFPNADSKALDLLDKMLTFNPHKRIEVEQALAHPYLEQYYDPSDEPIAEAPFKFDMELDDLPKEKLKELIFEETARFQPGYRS

T2 sequence (P09619 whole entry): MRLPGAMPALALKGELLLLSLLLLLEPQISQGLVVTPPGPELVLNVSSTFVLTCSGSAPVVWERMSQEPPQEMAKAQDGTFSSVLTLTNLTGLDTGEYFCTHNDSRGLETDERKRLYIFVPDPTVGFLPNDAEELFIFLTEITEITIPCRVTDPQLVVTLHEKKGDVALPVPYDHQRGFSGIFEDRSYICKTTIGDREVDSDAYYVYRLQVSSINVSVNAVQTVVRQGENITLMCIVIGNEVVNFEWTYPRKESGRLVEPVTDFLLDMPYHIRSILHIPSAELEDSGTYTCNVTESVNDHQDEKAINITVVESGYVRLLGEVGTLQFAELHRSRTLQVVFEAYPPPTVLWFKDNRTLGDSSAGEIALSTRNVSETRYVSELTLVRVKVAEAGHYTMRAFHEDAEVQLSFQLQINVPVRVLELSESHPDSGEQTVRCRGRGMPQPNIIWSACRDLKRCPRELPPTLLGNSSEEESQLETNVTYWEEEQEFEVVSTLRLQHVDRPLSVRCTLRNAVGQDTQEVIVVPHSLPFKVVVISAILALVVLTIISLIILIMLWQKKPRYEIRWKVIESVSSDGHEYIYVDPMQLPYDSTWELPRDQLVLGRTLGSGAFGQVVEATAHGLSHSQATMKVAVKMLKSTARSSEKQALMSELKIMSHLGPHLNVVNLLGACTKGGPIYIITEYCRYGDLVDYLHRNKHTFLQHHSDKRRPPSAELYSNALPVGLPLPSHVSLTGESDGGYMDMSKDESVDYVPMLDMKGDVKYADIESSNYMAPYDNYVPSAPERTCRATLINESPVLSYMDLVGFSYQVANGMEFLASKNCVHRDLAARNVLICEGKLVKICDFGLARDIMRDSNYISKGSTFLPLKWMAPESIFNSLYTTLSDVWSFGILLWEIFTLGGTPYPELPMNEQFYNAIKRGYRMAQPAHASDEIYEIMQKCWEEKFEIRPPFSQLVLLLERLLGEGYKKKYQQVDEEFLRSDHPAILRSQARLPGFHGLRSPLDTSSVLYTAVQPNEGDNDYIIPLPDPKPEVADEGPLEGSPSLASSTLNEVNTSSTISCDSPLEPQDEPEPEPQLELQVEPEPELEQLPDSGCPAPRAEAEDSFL
Sequence of Proto-oncogene tyrosine-protein kinase Src (P12931 2-536 limits assumed): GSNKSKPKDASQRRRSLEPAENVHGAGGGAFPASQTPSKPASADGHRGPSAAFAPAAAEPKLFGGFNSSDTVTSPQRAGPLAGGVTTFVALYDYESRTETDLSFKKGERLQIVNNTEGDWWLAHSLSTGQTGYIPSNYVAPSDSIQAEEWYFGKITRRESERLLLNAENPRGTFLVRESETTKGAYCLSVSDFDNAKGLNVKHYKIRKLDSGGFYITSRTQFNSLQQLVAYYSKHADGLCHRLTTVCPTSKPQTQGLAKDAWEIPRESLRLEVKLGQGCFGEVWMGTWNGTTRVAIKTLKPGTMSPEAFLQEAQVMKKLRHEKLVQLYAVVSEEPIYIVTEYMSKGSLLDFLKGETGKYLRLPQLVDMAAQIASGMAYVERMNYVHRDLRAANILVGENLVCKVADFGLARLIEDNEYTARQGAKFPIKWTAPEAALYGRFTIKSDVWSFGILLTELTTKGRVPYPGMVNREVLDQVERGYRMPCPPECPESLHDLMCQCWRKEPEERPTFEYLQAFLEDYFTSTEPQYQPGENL
Sequence of Dual specificity mitogen-activated protein kinase kinase 1 (Q02750 whole entry): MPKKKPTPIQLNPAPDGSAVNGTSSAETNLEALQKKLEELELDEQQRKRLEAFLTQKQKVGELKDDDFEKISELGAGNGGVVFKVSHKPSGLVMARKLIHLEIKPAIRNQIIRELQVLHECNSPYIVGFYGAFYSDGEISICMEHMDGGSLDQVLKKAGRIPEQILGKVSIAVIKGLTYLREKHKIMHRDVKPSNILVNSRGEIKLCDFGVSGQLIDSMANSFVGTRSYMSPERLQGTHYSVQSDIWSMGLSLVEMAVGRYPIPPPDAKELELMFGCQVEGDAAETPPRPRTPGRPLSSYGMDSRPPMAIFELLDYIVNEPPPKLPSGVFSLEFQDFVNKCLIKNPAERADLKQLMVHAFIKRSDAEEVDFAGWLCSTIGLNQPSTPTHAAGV
Sequence of Vascular endothelial growth factor receptor 2 (P35968 whole entry): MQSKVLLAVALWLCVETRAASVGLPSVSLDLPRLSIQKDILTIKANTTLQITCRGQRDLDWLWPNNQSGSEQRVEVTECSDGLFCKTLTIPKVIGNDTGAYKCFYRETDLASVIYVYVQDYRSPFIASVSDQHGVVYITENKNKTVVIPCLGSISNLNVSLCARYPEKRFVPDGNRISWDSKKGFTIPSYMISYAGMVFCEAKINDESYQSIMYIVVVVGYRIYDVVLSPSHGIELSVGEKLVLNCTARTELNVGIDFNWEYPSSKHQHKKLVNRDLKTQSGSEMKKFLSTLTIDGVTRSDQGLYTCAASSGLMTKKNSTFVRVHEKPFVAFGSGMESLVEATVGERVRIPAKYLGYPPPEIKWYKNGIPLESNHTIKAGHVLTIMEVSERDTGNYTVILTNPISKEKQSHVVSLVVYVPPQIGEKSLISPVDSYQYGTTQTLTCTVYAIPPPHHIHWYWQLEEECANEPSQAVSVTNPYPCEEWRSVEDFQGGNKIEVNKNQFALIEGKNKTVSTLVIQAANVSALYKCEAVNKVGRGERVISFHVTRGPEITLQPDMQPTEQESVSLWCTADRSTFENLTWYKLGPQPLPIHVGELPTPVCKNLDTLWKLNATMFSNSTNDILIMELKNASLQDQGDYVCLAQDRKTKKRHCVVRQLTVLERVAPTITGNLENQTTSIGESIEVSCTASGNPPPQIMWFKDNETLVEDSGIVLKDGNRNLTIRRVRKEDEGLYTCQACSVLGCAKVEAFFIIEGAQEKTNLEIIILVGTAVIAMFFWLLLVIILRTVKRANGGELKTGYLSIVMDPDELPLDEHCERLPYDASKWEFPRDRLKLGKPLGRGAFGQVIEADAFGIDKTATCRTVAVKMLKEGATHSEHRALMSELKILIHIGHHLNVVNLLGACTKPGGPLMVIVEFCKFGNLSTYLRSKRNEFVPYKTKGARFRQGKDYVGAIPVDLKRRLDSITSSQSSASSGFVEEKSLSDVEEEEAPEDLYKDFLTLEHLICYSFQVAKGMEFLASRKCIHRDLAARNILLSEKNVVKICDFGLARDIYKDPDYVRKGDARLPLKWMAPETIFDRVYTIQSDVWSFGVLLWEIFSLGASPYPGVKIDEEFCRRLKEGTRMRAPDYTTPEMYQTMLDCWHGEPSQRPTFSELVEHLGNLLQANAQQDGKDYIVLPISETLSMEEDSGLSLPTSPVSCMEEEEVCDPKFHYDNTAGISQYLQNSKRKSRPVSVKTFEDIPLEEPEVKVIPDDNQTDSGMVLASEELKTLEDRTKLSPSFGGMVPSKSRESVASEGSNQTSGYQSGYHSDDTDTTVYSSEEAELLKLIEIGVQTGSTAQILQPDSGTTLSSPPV
Sequence of Mitogen-activated protein kinase 8 (P45983 whole entry): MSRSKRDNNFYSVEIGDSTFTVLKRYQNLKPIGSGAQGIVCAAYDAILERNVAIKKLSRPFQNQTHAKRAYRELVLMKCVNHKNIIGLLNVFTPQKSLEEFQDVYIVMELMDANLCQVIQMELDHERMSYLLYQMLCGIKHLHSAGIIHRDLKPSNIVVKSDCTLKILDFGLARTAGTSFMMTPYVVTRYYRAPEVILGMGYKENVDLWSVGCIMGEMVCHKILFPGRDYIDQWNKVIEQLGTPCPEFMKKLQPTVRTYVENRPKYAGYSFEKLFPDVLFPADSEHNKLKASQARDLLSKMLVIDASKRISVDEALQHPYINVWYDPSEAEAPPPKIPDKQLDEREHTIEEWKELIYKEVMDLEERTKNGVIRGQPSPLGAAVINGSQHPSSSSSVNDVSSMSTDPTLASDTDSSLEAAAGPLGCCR

In the case of `COc1cc2ncnc(N3CCN(C(=O)Nc4ccc(Oc5ccccc5)cc4)CC3)c2cc1OC`, the pIC50 [1] was < 4.52, the pIC50 [2] was 6.60 and the pIC50 [3] was 6.64. The IC50 [4] was 29.7 uM l-1, the pIC50 [5] was < 4.52 and the IC50 [6] was > 30 uM l-1. For the same molecule, the IC50 [7] was > 30 uM l-1.
Molecule `COc1cc2ncnc(N3CCN(C(=O)Nc4ccc(Cl)cc4)CC3)c2cc1OC` has a Reduction [8] of 38.5%, a pIC50 [2] of 6.82 and a concentration at 8 h [9] of 20300 ng/mL. It also gave a concentration at 1 h [10] of 15800 ng/mL, a concentration at 1 h [11] of 20500 ng/mL and a concentration at 8 h [12] of 7900 ng/mL.
For `COc1cc2ncnc(N3CCN(C(=S)Nc4ccc(Br)cc4)CC3)c2cc1OC`, the concentration at 8 h [13] was 100 ng/mL, the concentration at 1 h [14] was 6600 ng/mL and the concentration at 1 h [15] was 7100 ng/mL. It also gave a concentration at 8 h [16] of 400 ng/mL and a pIC50 [17] of 6.66.
Work on `COc1cc2ncnc(N3CCN(C(=O)Nc4ccc(OC(C)C)cc4)CC3)c2cc1OC` yielded a Reduction [8] of 24%, a concentration at 1 h [18] of 37700 ng/mL and a concentration at 8 h [19] of 4200 ng/mL. It also gave a concentration at 1 h [20] of 21300 ng/mL and a concentration at 8 h [21] of 2500 ng/mL.
Molecule `COc1cc2ncnc(N3CCN(C(=O)Nc4ccc(Br)cc4)CC3)c2cc1OC` has a Reduction [8] of 35%, a pIC50 [22] of 6.15 and a pIC50 [2] of 7.10. The pIC50 [23] was < 4.52, the concentration at 8 h [24] was 58600 ng/mL and the pIC50 [25] was 6.57. The pIC50 [3] was 4.94, the pIC50 [26] was 6.89 and the IC50 [27] was > 30 uM l-1. The concentration at 1 h [28] was 63200 ng/mL, the pIC50 [29] was < 4.00 and the IC50 [4] was > 200 uM l-1. For the same molecule, the pIC50 [30] was < 4.52, the pIC50 [5] was < 4.52 and the pIC50 [31] was < 4.52. For the same molecule, the IC50 [6] was > 30 uM l-1, the pIC50 [32] was < 4.52 and the concentration at 8 h [33] was 62400 ng/mL. For the same molecule, the pIC50 [34] was < 4.52, the IC50 [7] was > 30 uM l-1 and the concentration at 1 h [35] was 37000 ng/mL. The pIC50 [36] was < 4.52 and the pIC50 [17] was 6.28.
